Reference: ChEMBL document CHEMBL4118076, “Azide-alkyne cycloaddition towards 1H-1,2,3-triazole-tethered gatifloxacin and isatin conjugates: Design, synthesis and in vitro anti-mycobacterial evaluation” (Eur J Med Chem, 2017)
Converted amounts (≈) assume the structure as drawn.

What was measured:
Type in all cases: functional
[1] = test system: Mycobacterium tuberculosis; test: Antimycobacterial activity against multidrug resistant Mycobacterium tuberculosis after 3 to 7 days by rapid direct susceptibility test
Outline: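 Two-fold DMSO dilutions, 0.0125 to 200 μg/mL for H37Rv and 0.062 to 128 μg/mL for the MDR strain (resistant to INH, RIF and ethambutol), mixed with suspension containing 4×10^-3 mg cells. Sealed plates incubated at 37 °C in a wet box. Growth was read visually under high magnification at 3 days and again 7 days later. MIC is the lowest concentration giving complete growth inhibition.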

[2] = Resistance index, ratio of MIC90 for multidrug resistant Mycobacterium tuberculosis to MIC90 for Mycobacterium tuberculosis H37Rv
[3] = test system: Mycobacterium tuberculosis; test: Potency index, ratio of gatifloxacin MIC90 to compound MIC90 for multidrug resistant Mycobacterium tuberculosis
[4] = test system: Mycobacterium tuberculosis; test: Potency index, ratio of rifampicin MIC90 to compound MIC90 for multidrug resistant Mycobacterium tuberculosis
[5] = test system: Mycobacterium tuberculosis; test: Potency index, ratio of isoniazid MIC90 to compound MIC90 for multidrug resistant Mycobacterium tuberculosis

Compound `COc1c(N2CCNC(C)C2)c(F)cc2c(=O)c(C(=O)O)cn(C3CC3)c12` (centres undefined) [GATIFLOXACIN] has an MIC90 [1] of 1 µg/mL (≈ 2.66 µM).

`COc1c(N2CCN(Cc3cn(CCN4C(=O)C(=O)c5cc(F)ccc54)nn3)C(C)C2)c(F)cc2c(=O)c(C(=O)O)cn(C3CC3)c12` (centres undefined) gave an MIC90 [1] of 0.5 µg/mL (≈ 0.772 µM) and a Ratio [2] of less than 1.

Compound `COc1c(N2CCN(Cc3cn(CCN4C(=O)/C(=N\O)c5cc(F)ccc54)nn3)C(C)C2)c(F)cc2c(=O)c(C(=O)O)cn(C3CC3)c12` (centres undefined) has an MIC90 [1] of 1 µg/mL (≈ 1.51 µM).

`COc1c(N2CCN(Cc3cn(CCN4C(=O)C(=O)c5ccccc54)nn3)C(C)C2)c(F)cc2c(=O)c(C(=O)O)cn(C3CC3)c12` (centres undefined) gave an MIC90 [1] of 4 µg/mL (≈ 6.35 µM).

For `CO[C@H]1/C=C/O[C@@]2(C)Oc3c(C)c(O)c4c(O)c(c(/C=N/N5CCN(C)CC5)c(O)c4c3C2=O)NC(=O)/C(C)=C\C=C\[C@H](C)[C@H](O)[C@@H](C)[C@@H](O)[C@@H](C)[C@H](OC(C)=O)[C@@H]1C` [RIFAMPIN], the MIC90 [1] was 32 µg/mL (≈ 38.9 µM).

With `COc1c(N2CCN(Cc3cn(CCN4C(=O)C(=O)c5cc(C)ccc54)nn3)C(C)C2)c(F)cc2c(=O)c(C(=O)O)cn(C3CC3)c12` (centres undefined) the MIC90 [1] was 1 µg/mL (≈ 1.55 µM) and the Ratio [2] was less than 1.

Work on `CO/N=C1\C(=O)N(CCn2cc(CN3CCN(c4c(F)cc5c(=O)c(C(=O)O)cn(C6CC6)c5c4OC)CC3C)nn2)c2ccc(C)cc21` (centres undefined) yielded an MIC90 [1] of 0.5 µg/mL (≈ 0.743 µM) and a Ratio [2] of less than 1.

With `NNC(=O)c1ccncc1` [ISONIAZID] the MIC90 [1] was greater than 128 µg/mL.

`COc1c(N2CCN(Cc3cn(CCN4C(=O)/C(=N\O)c5ccccc54)nn3)C(C)C2)c(F)cc2c(=O)c(C(=O)O)cn(C3CC3)c12` (centres undefined) showed an MIC90 [1] of 8 µg/mL (≈ 12.4 µM).

Work on `COc1c(N2CCN(Cc3cn(CCN4C(=O)/C(=N\O)c5cc(Cl)ccc54)nn3)C(C)C2)c(F)cc2c(=O)c(C(=O)O)cn(C3CC3)c12` (centres undefined) yielded an MIC90 [1] of 2 µg/mL (≈ 2.95 µM).

`COc1c(N2CCN(Cc3cn(CCN4C(=O)/C(=N\O)c5cc(C)ccc54)nn3)C(C)C2)c(F)cc2c(=O)c(C(=O)O)cn(C3CC3)c12` (centres undefined) gave an MIC90 [1] of 8 µg/mL (≈ 12.1 µM).

For `CO/N=C1\C(=O)N(CCn2cc(CN3CCN(c4c(F)cc5c(=O)c(C(=O)O)cn(C6CC6)c5c4OC)CC3C)nn2)c2ccc(F)cc21` (centres undefined), the Ratio [3] was “>=4 - 512”, the Ratio [4] was “>=4 - 512” and the MIC90 [1] was 0.25 µg/mL (≈ 0.369 µM). The Ratio [5] was “>=4 - 512”.

`COc1c(N2CCN(Cc3cn(CCN4C(=O)C(=O)c5cc(Cl)ccc54)nn3)C(C)C2)c(F)cc2c(=O)c(C(=O)O)cn(C3CC3)c12` (centres undefined) gave an MIC90 [1] of 0.5 µg/mL (≈ 0.753 µM).

For `CO/N=C1\C(=O)N(CCn2cc(CN3CCN(c4c(F)cc5c(=O)c(C(=O)O)cn(C6CC6)c5c4OC)CC3C)nn2)c2ccc(Cl)cc21` (centres undefined), the Ratio [3] was “>=4 - 512”, the Ratio [4] was “>=4 - 512” and the MIC90 [1] was 0.25 µg/mL (≈ 0.361 µM). For the same compound, the Ratio [5] was “>=4 - 512”.

Compound `CO/N=C1\C(=O)N(CCn2cc(CN3CCN(c4c(F)cc5c(=O)c(C(=O)O)cn(C6CC6)c5c4OC)CC3C)nn2)c2ccccc21` (centres undefined) has an MIC90 [1] of 1 µg/mL (≈ 1.52 µM).
